The source made the active and inactive calls. The calls are words filed in the database; no cut-off is given here.
Experiments:
Type in all cases: functional, organism-based
[1] = test system: Cunninghamella bertholletiae; assay: Antifungal activity against Cunninghamella bertholletiae FMR-9598 infected in neutropenic OF1 mouse assessed as decreased fungal load in lung at 0.8 mg/kg, iv qd administered 1 day post infection measured after 4 to 5 days relative to untreated control; parameters: dose 0.8 mg/kg
Procedure, shortened: (§1)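 Neutropenic male OF1 mice (cyclophosphamide 200 mg/kg i.p. plus 5-fluorouracil 150 mg/kg i.v., day −1) were given 1 × 10⁴ CFU sporangiospores i.v. in 0.2 ml saline. Treatment from 24 h: 0.8 mg/kg i.v. or oral doses once daily; 10 mice per group. Killed at day 5 (day 4 if moribund). About half of brain, lungs and kidneys homogenized in saline; 10-fold dilutions plated on PDA for 24 h at 35°C; log₁₀ CFU/g tissue.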

[2] = test system: Cunninghamella bertholletiae; assay: Antifungal activity against Cunninghamella bertholletiae UTHSC 03-2241 infected in neutropenic OF1 mouse assessed as increase in mouse survival rate at 0.8 mg/kg, iv qd administered 1 day after infection for 7 days relative to untreated control; parameters: dose 0.8 mg/kg
Procedure, shortened: (§2)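 Male OF1 mice (~30 g) were made neutropenic with cyclophosphamide 200 mg/kg i.p. plus 5-fluorouracil 150 mg/kg i.v. 1 day before challenge. Challenge was 1 × 10⁴ CFU sporangiospores in 0.2 ml saline via the lateral tail vein. Mice got ceftazidime 5 mg/day s.c. on days 1–7. Dosing started 24 h post-challenge for 7 days. There were 10 mice/group, observed daily for 20 days. Kaplan-Meier analysis with log-rank test.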

[3] = test system: Cunninghamella bertholletiae; assay: Antifungal activity against Cunninghamella bertholletiae UTSCH 05-2275 infected in diabetic OF1 mouse assessed as decreased fungal load in lung at 0.8 mg/kg, iv qd administered 1 day post infection measured after 4 to 5 days relative to untreated control; parameters: dose 0.8 mg/kg
Procedure, shortened: (§3)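 Diabetic OF1 mice (streptozocin 210 mg/kg i.p.; glucose >250 mg/dl) were infected i.v. with 1 × 10⁵ CFU, with ceftazidime cover. Ten per group were treated from day 1 and killed day 5, or day 4 if moribund. Half-organ homogenates (brain, lung, kidney) in 1 ml saline were serially diluted 10-fold on PDA, incubated 24 h at 35°C, and reported as log₁₀ CFU/g tissue.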

[4] = test system: Cunninghamella bertholletiae; assay: Antifungal activity against Cunninghamella bertholletiae UTSCH 05-2275 infected in diabetic OF1 mouse assessed as decreased fungal load in kidney at 0.8 mg/kg, iv qd administered 1 day post infection measured after 4 to 5 days relative to untreated control; parameters: dose 0.8 mg/kg; procedure, shortened: as §3
[5] = test system: Cunninghamella bertholletiae; assay: Antifungal activity against Cunninghamella bertholletiae UTHSC 05-2275 infected in diabetic OF1 mouse assessed as increase in mouse survival rate at 0.8 mg/kg, iv qd administered 1 day after infection for 7 days relative to untreated control; parameters: dose 0.8 mg/kg
Procedure, shortened: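 Male OF1 mice were made diabetic with streptozocin 210 mg/kg i.p. Diabetes was confirmed by blood glucose >250 mg/dl at day 10. Challenge was 1 × 10⁵ CFU in 0.2 ml saline i.v. (tail vein), with ceftazidime 5 mg/day s.c. on days 1–7. Treatment began 1 day after challenge for 7 days. There were 10 mice/group, checked daily for 20 days. Kaplan-Meier analysis with log-rank comparison.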

[6] = test system: Cunninghamella bertholletiae; assay: Antifungal activity against Cunninghamella bertholletiae UTHSC 06-1945 infected in neutropenic OF1 mouse assessed as increase in mouse survival rate at 0.8 mg/kg, iv qd administered 1 day after infection; parameters: dose 0.8 mg/kg; procedure, shortened: as §2
[7] = test system: Cunninghamella bertholletiae; assay: Antifungal activity against Cunninghamella bertholletiae UTHSC 05-2275 infected in neutropenic OF1 mouse assessed as decreased fungal load in kidney at 0.8 mg/kg, iv qd administered 1 day post infection measured after 4 to 5 days relative to untreated control; parameters: dose 0.8 mg/kg
Procedure, shortened: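 Neutropenic male OF1 mice (cyclophosphamide 200 mg/kg i.p. + 5-fluorouracil 150 mg/kg i.v., day −1) were infected i.v. with 1 × 10⁴ CFU. Ten mice per group were treated from day 1 and killed by CO₂ on day 5, or on day 4 if moribund. Half of each brain, lung and kidney was homogenized in 1 ml saline. Ten-fold dilutions were plated on PDA for 24 h at 35°C and counted as log₁₀ CFU/g.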

[8] = test system: Cunninghamella bertholletiae; assay: Antifungal activity against Cunninghamella bertholletiae FMR 9598 infected in neutropenic OF1 mouse assessed as increase in mouse survival rate at 60 mg/kg, po qd administered 1 day after infection for 7 days relative to untreated control; parameters: dose 60 mg/kg
Procedure, shortened: (§4)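 Male OF1 mice, about 30 g, made neutropenic with cyclophosphamide 200 mg/kg i.p. plus 5-fluorouracil 150 mg/kg i.v. 1 day before challenge. Infected i.v. via the lateral tail vein with 1 × 10⁴ CFU of hemacytometer-counted sporangiospores in 0.2 ml saline. Ceftazidime 5 mg/day s.c. on days 1–7. Oral treatment started 24 h after challenge; 10 mice per group; checked daily for 20 days; Kaplan-Meier mean survival time, log-rank test.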

[9] = test system: Cunninghamella bertholletiae; assay: Antifungal activity against Cunninghamella bertholletiae UTHSC 05-2275 infected in neutropenic OF1 mouse assessed as decreased fungal load in kidney at 40 mg/kg, po qd administered 1 day post infection measured after 4 to 5 days relative to untreated control; parameters: dose 40 mg/kg; procedure, shortened: as §1
[10] = test system: Cunninghamella bertholletiae; assay: Antifungal activity against Cunninghamella bertholletiae UTSCH 05-2275 infected in diabetic OF1 mouse assessed as decreased fungal load in lung at 40 mg/kg, po qd administered 1 day post infection measured after 4 to 5 days relative to untreated control; parameters: dose 40 mg/kg
Procedure, shortened: (§5)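 Male OF1 mice (mean 30 g) made diabetic with a single i.p. dose of streptozocin 210 mg/kg; blood glucose >250 mg/dl at day 10 qualified. Ceftazidime 5 mg/day s.c. given on days 1–7. Challenge by lateral tail vein with 1 × 10⁵ CFU sporangiospores in 0.2 ml saline. Oral dosing once daily for 7 days, starting 1 day after challenge. Untreated controls. Ten mice per group.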

[11] = test system: Cunninghamella bertholletiae; assay: Antifungal activity against Cunninghamella bertholletiae UTSCH 05-2275 infected in diabetic OF1 mouse assessed as decreased fungal load in brain at 40 mg/kg, po qd administered 1 day post infection measured after 4 to 5 days relative to untreated control; parameters: dose 40 mg/kg
Procedure, shortened: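 Diabetic male OF1 mice (streptozocin 210 mg/kg i.p.; glucose above 250 mg/dl) were challenged i.v. with 1 × 10⁵ CFU sporangiospores. Oral once-daily dosing from day 1 for 7 days; 10 mice per group. Killed at day 5 (day 4 if moribund). About half of each organ homogenized in saline; serial 10-fold dilutions plated on PDA for 24 h at 35°C; log₁₀ CFU/g tissue.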

[12] = test system: Cunninghamella bertholletiae; assay: Antifungal activity against Cunninghamella bertholletiae UTSCH 05-2275 infected in diabetic OF1 mouse assessed as decreased fungal load in lung at 60 mg/kg, po qd administered 1 day post infection measured after 4 to 5 days relative to untreated control; parameters: dose 60 mg/kg; procedure, shortened: as §5
[13] = test system: Cunninghamella bertholletiae; assay: Antifungal activity against Cunninghamella bertholletiae UTHSC 05-2275 infected in neutropenic OF1 mouse assessed as increase in mouse survival rate at 60 mg/kg, po qd administered 1 day after infection for 7 days relative to untreated control; parameters: dose 60 mg/kg; procedure, shortened: as §4
[14] = test system: Cunninghamella bertholletiae; assay: Antifungal activity against Cunninghamella bertholletiae UTSCH 05-2275 infected in diabetic OF1 mouse assessed lung at 60 mg/kg, po qd administered 1 day post infection measured after 4 to 5 days relative to untreated control; parameters: dose 60 mg/kg; procedure, shortened: as §5
[15] = test system: Cunninghamella bertholletiae; assay: Antifungal activity against Cunninghamella bertholletiae UTHSC 05-2275 infected in neutropenic OF1 mouse assessed as decreased fungal load in lung at 40 mg/kg, po qd administered 1 day post infection measured after 4 to 5 days relative to untreated control; parameters: dose 40 mg/kg; procedure, shortened: as §1

## C[C@@H]1[C@H](O)[C@@H](C)/C=C/C=C/C=C/C=C/C=C/C=C/C=C/[C@H](O[C@@H]2O[C@H](C)[C@@H](O)[C@H](N)[C@@H]2O)C[C@@H]2O[C@](O)(C[C@@H](O)C[C@@H](O)[C@H](O)CC[C@@H](O)C[C@@H](O)CC(=O)O[C@H]1C)C[C@H](O)[C@H]2C(=O)O [AMPHOTERICIN B]
[1]
  Activity: Active
[2]
  Activity: Active
[3]
  Activity: inactive
[4]
  Activity: Active
[5]
  Activity: Active
[6]
  Activity: inactive
[7]
  Activity: Active

## CC[C@@H]([C@H](C)O)n1ncn(-c2ccc(N3CCN(c4ccc(OC[C@@H]5CO[C@@](Cn6cncn6)(c6ccc(F)cc6F)C5)cc4)CC3)cc2)c1=O [POSACONAZOLE]
[8]
  Activity: Active
[9]
  Activity: Active
[10]
  Activity: inactive
[11]
  Activity: inactive
[12]
  Activity: Active
[13]
  Activity: Active
[14]
  Activity: Active
[15]
  Activity: Active

— ChEMBL document CHEMBL1671756, “In vitro and in vivo antifungal susceptibilities of the Mucoralean fungus Cunninghamella” (2010)
